The target of assay [1] is T1, Cathepsin B (Bos taurus, UniProt P07688). Kind of assay: Inhibition of cathepsin B with Cbz-L-lysine-p-nitrophenyl ester as substrate. In short, it runs like this:
(§1)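 Bovine spleen cathepsin B stock (0.163 mg/mL) in 0.10 M sodium phosphate pH 6.0 with 0.10 mg/mL DTT. Diluted in 0.10 M phosphate pH 6.0, preincubated ± inhibitor 2.5 min at 30 °C. Started with Nα-Cbz-L-lysine p-nitrophenyl ester (0.0024 M stock); A405 change over 1 min. IC50 from % inhibition vs log[inhibitor], ≥4 concentrations in ≥3 repeats. NA means ≤25% activity loss at 100 µM or more.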

The target of assay [2] is T2, Plasma kallikrein (Homo sapiens, UniProt P03952). Kind of assay: Inhibition of kallikrein with benzoyl-L-arginine ethyl ester as substrate.
Assay [3] addresses T3, Plasminogen (Bos taurus, UniProt P06868). Kind of assay: Inhibition of plasmin with Val-L-Leu-L-lysine-p-nitroanilide as substrate. In short, it runs like this: (§2)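 Bovine plasma plasmin (6.24 mg/mL stock) in 0.45 M Tris pH 8.0 with 0.011 M NaCl, preincubated ± inhibitor 2.5 min at 37 °C. Reaction started with D-Val-L-Leu-L-Lys p-nitroanilide (0.0031 M stock); A405 change over 1 min. IC50 read from % inhibition vs log[inhibitor], ≥4 concentrations, each ≥3 times. NA: ≥100 µM lowers activity ≤25%.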

For assay [4], the target named is T4, Prothrombin (Bos taurus, UniProt P00735). The assay is described as follows: Inhibition of thrombin with benzoyl-Phe-Val-arginine- p-nitroanilide as substrate. The method, boiled down: (§3)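 Bovine plasma thrombin (19.7 NIH units/mL stock) in 0.01 M Tris pH 8.0, preincubated ± inhibitor 2.5 min at 37 °C. Benzoyl-Phe-Val-Arg p-nitroanilide (0.0005 M stock in 6.8% DMSO/buffer) initiated; A405 change over 1 min. Percent inhibition at ≥4 concentrations (≥3 repeats) plotted against log concentration for IC50.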

For assay [5], the target named is T5, Serine protease 1 (Bos taurus, UniProt P00760).
T5 sequence (P00760 whole entry): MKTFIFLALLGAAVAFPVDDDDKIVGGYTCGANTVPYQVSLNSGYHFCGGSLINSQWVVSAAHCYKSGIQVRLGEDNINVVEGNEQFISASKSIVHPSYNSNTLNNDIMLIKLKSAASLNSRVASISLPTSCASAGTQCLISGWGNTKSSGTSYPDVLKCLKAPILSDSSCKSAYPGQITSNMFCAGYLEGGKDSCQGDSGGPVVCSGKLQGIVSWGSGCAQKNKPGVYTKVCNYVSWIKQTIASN
The assay is described as follows: Inhibition of trypsin with benzoyl-L-arginine ethyl ester as substrate; […].

In assay [6] the target is T3, Plasminogen. Kind of assay: Inhibition of plasmin with Val-L-Leu-L-lysine-p-nitroanilide; Not significantly active. The method, boiled down: as §2
The target of assay [7] is T4, Prothrombin. The assay is described as follows: Inhibition of thrombin with benzoyl-Phe-Val-arginine- p-nitroanilide as substrate; Not significantly active. In short, it runs like this: as §3
The target in assay [8] is T2, Plasma kallikrein. The assay is described as follows: Inhibition of kallikrein with benzoyl-L-arginine ethyl ester as substrate; Not significantly active.
The target of assay [9] is T1, Cathepsin B. Kind of assay: Inhibition of cathepsin B with Cbz-L-lysine-p-nitrophenyl ester; Not significantly active. In short, it runs like this:
as §1

Assay [10] has as its target T5, Serine protease 1. Kind of assay: Inhibition of trypsin with benzoyl-L-arginine ethyl ester as substrate.

Where a SMILES comes first, the peptide text is derived from it.

As usually defined, the IC50 is the concentration that inhibits the measured activity by half. Low values mean greater potency, high ones weaker potency.

T2 sequence (P03952 20-390 limits assumed): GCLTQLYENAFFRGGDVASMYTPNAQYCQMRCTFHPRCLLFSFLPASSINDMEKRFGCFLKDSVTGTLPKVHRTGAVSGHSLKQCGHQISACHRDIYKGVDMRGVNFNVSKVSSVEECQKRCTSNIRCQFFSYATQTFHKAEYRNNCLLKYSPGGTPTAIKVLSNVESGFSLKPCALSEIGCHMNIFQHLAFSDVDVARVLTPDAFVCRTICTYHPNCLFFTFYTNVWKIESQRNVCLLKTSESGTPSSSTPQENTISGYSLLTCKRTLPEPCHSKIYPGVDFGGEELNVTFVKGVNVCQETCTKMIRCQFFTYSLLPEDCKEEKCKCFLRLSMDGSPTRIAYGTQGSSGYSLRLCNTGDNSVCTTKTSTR
T2 sequence (P03952 391-638 limits assumed): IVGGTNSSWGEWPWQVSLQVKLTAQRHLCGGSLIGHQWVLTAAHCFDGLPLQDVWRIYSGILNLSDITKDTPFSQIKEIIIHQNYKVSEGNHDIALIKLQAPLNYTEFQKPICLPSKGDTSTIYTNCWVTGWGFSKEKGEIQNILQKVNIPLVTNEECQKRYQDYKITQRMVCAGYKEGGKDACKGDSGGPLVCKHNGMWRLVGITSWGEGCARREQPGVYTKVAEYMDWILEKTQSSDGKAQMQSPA
T3 sequence (P06868 104-583 limits assumed): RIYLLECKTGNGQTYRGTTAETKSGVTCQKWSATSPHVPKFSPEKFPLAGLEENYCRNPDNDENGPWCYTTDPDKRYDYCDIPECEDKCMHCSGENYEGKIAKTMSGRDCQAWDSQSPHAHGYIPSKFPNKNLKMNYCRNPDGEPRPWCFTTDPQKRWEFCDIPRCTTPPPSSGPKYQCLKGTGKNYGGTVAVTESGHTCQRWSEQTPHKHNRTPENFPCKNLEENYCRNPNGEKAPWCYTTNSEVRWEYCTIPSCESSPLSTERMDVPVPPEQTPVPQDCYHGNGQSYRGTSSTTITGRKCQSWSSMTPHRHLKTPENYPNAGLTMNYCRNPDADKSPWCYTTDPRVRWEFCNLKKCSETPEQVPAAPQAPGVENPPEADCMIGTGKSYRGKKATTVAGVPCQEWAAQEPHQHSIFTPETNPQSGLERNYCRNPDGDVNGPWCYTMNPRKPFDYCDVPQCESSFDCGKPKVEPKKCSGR
T3 sequence (P06868 584-812 limits assumed): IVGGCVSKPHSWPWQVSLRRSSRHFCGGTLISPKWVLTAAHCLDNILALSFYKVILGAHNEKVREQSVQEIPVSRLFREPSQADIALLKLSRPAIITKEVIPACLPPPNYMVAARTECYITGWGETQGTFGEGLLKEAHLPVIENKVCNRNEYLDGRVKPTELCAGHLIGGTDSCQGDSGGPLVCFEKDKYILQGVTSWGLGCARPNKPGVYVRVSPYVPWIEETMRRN

Turning to `CC(=O)N[C@@H](Cc1ccc(O)cc1)C(=O)N[C@@H](CC(C)C)C(=O)N[C@H](C=O)CCCN=C(N)N` (Ac-Tyr-Leu-Arg-aldehyde), the IC50 is 22 µM in assay [1]; 26 µM in assay [2]; 78 µM in [3]; 35 µM in assay [4]; “Not Active” in assay [5].
Regarding `CC(=O)N[C@@H](Cc1ccccc1)C(=O)N[C@@H](CC(C)C)C(=O)N[C@H](C=O)CCCCN` (Ac-Phe-Leu-Lys-aldehyde), the IC50 in [1] was 18 µM; in assay [6], “Not Active”; in assay [7], “Not Active”; in [8], “Not Active”; in assay [5] it was “Not Active”.
Consider `CC(=O)N[C@H](C(=O)N[C@@H](CC(C)C)C(=O)N[C@H](C=O)CCCCN)C(C)C` (Ac-Val-Leu-Lys-aldehyde), for which the IC50 was 28 µM in [1]; “Not Active” in [6]; “Not Active” in assay [7]; “Not Active” in assay [8]; “Not Active” in assay [5].
Regarding `CC[C@H](C)[C@H](NC(C)=O)C(=O)N[C@@H](CC(C)C)C(=O)N[C@H](C=O)CCCN=C(N)N` (Ac-Ile-Leu-Arg-aldehyde), the IC50 entry in [9] was “Not Active”; in assay [2], 54 µM; in [3] it was 67 µM; in assay [4], 94 µM; in [5], “Not Active”.
`CC(=O)N[C@@H](CC(C)C)C(=O)N[C@@H](Cc1ccccc1)C(=O)N[C@H](C=O)CCCCN` (Ac-Leu-Phe-Lys-aldehyde): the IC50 in [1] is 0.1 µM; in assay [6], “Not Active”; in [7], “Not Active”; in assay [8] it was “Not Active”; in [5], “Not Active”.
Turning to `CC(=O)N[C@@H](Cc1ccccc1)C(=O)N[C@H](C(=O)N[C@H](C=O)CCCN=C(N)N)C(C)C` (Ac-Phe-Val-Arg-aldehyde), the IC50 was determined as 0.039 µM in assay [1]; 28 µM in assay [2]; 2.2 µM in assay [3]; 1.8 µM in [4]; 12 µM in [10].
In the same order, the values of `CC(=O)N[C@@H](Cc1ccccc1)C(=O)N[C@@H](CC(C)C)C(=O)N[C@H](C=O)CCCN=C(N)N` (Ac-Phe-Leu-Arg-aldehyde) are 1.5 µM, 16 µM, 7.7 µM, 71 µM and 37 µM.
`CC(=O)N[C@@H](CC(C)C)C(=O)N[C@H](C(=O)N[C@H](C=O)CCCN=C(N)N)C(C)C` (Ac-Leu-Val-Arg-aldehyde): the 50% inhibitory concentration (IC50) was 130 µM in [1]; 16 µM in assay [2]; “Not Active” in assay [6]; “Not Active” in assay [7]; “Not Active” in assay [5].
`CC(=O)N[C@H](C(=O)N[C@@H](CC(C)C)C(=O)N[C@H](C=O)CCCN=C(N)N)C(C)C` (Ac-Val-Leu-Arg-aldehyde): the half-maximal inhibitory concentration (IC50) in assay [1] stood at 100 µM; in assay [2] it was 19 µM; in assay [3] it was 65 µM; in assay [4] it was 170 µM; in assay [10] it was 130 µM.
Taken in the same sequence, the figures for `CC(=O)N[C@@H](CC(C)C)C(=O)N[C@@H](CC(C)C)C(=O)N[C@H](C=O)CCCNC(=N)N` [LEUPEPTIN] were 0.31 µM, 40 µM, 3.7 µM, 12 µM and 8.1 µM.
In the case of `CC(=O)N[C@@H](CC(C)C)C(=O)N[C@H](C(=O)N[C@H](C=O)CCCCN)C(C)C` (Ac-Leu-Val-Lys-aldehyde), the 50% inhibitory concentration (IC50) in assay [1] was 0.004 µM; in [3], 13 µM; in [4] it was 140 µM; in assay [10], 45 µM; in [8], “Not Active”.
In the case of `CC[C@H](C)[C@H](NC(=O)[C@H](CC(C)C)NC(C)=O)C(=O)N[C@H](C=O)CCCN=C(N)N` (Ac-Leu-Ile-Arg-aldehyde), the 50% inhibitory concentration (IC50) is 0.15 µM in assay [1]; 35 µM in assay [2]; 11 µM in assay [3]; 18 µM in assay [4]; 9.1 µM in assay [10].
As for `CC(=O)N[C@@H](CC(C)C)C(=O)N[C@@H](Cc1ccccc1)C(=O)N[C@H](C=O)CCCN=C(N)N` (Ac-Leu-Phe-Arg-aldehyde), the 50% inhibitory concentration (IC50) is 1.1 µM in [1]; 41 µM in [2]; 3.6 µM in assay [3]; 8.2 µM in assay [4]; “Not Active” in assay [5].
Consider `CC(=O)N[C@@H](CC(C)C)C(=O)N[C@@H](CC(C)C)C(=O)N[C@H](C=O)CCCCN` (Ac-Leu-Leu-Lys-aldehyde), for which the IC50 in assay [1] was 0.13 µM; in assay [3], 18 µM; in assay [7], “Not Active”; in [8], “Not Active”; in [5] it was “Not Active”.
In the case of `CC[C@H](C)[C@H](NC(C)=O)C(=O)N[C@@H](CC(C)C)C(=O)N[C@H](C=O)CCCCN` (Ac-Ile-Leu-Lys-aldehyde), the 50% inhibitory concentration (IC50) is 2 µM in assay [1]; 17 µM in assay [3]; “Not Active” in assay [7]; “Not Active” in assay [8]; “Not Active” in assay [5].
`CC(=O)N[C@@H](CC(C)C)C(=O)N[C@@H](Cc1ccc(O)cc1)C(=O)N[C@H](C=O)CCCN=C(N)N` (Ac-Leu-Tyr-Arg-aldehyde): the IC50 in [1] is 1.6 µM; in assay [2] it was 25 µM; in assay [3], 5.6 µM; in assay [4] it was 66 µM; in [5], “Not Active”.

Values taken from ChEMBL document CHEMBL1126640, “Inhibition studies of some serine and thiol proteinases by new leupeptin analogues” (J Med Chem, 1993).
